Legend:
[1] = molecular target: T1, Ectonucleotide pyrophosphatase/phosphodiesterase family member 3 (Homo sapiens, UniProt O14638); experiment: Competitive inhibition of human NPP3 using ATP as substrate
T1 sequence (O14638 whole entry): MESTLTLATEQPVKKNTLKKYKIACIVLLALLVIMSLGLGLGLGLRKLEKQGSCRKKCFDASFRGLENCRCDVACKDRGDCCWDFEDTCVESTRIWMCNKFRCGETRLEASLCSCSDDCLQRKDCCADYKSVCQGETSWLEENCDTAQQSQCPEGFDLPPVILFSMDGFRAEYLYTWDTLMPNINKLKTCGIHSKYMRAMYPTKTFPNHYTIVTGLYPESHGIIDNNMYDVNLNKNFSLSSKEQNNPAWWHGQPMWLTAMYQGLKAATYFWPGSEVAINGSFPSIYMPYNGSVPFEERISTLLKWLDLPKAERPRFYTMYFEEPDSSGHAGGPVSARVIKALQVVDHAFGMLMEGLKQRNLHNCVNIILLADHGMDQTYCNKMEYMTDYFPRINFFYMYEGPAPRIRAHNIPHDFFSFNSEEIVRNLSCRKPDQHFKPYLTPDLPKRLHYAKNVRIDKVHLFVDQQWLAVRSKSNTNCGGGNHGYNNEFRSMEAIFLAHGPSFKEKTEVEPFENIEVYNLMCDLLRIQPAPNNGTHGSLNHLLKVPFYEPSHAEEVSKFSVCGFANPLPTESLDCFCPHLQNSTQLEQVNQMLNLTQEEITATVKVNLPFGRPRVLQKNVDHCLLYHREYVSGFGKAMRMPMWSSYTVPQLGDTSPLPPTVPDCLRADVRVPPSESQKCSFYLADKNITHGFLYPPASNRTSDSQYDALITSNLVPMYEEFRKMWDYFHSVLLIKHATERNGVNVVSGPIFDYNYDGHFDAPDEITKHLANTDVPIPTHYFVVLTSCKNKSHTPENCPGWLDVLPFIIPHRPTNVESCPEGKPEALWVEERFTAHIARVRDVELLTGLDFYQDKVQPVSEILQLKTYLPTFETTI

Autotaxin = Autotaxin (Homo sapiens, UniProt Q13822); experiment: Competitive inhibition of human NPP2 using lysophosphotidylcholine as substrate
[2] = molecular target: T2, Ectonucleotide pyrophosphatase/phosphodiesterase family member 1 (Homo sapiens) (UniProt P22413); experiment: Inhibition of human NPP1 using p-Nph-5'-TMP as substrate at 10 uM
T2 sequence (whole entry): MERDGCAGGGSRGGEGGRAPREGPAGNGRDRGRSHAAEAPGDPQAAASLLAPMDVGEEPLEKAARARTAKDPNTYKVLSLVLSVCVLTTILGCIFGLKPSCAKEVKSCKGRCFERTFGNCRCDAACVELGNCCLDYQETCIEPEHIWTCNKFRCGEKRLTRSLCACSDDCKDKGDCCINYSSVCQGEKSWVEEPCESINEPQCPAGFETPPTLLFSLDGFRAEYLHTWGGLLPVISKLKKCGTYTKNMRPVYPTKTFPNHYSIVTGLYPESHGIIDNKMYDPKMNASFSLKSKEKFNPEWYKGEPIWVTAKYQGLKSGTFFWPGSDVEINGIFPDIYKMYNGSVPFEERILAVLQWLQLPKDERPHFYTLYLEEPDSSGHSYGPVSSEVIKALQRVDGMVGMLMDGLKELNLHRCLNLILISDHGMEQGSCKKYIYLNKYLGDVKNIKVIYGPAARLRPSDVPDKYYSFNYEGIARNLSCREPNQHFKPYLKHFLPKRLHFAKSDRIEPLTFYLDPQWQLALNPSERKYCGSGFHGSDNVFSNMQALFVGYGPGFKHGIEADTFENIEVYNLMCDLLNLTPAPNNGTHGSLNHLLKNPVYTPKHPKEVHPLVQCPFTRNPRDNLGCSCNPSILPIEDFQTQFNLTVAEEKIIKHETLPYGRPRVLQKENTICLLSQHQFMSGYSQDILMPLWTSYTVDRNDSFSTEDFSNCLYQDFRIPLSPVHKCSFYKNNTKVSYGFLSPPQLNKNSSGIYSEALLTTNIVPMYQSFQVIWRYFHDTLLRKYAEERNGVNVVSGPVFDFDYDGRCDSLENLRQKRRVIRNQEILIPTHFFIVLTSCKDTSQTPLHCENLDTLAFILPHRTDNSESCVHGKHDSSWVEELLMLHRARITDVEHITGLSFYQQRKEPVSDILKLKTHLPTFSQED
Outline: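 Single-point screen at 10 μM compound against soluble human NPP1 (20 ng), 400 μM p-Nph-5′-TMP, 50 mM Tris pH 9.0, 1 mM CaCl2, 200 μM ZnCl2, 37 °C 15 min, NaOH stop; percent inhibition from p-nitrophenolate absorbance at 400 nm; compounds in DMSO (10 mM stock).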

[3] = molecular target: T3, Ectonucleotide pyrophosphatase/phosphodiesterase family member 1 (Homo sapiens, UniProt P22413); experiment: Competitive inhibition of human NPP1 using p-Nph-5'-TMP as substrate by Lineweaver-Burk plot analysis
T3 sequence (P22413 whole entry): T2 sequence (whole entry)

[4] = molecular target: T3, Ectonucleotide pyrophosphatase/phosphodiesterase family member 1; experiment: Inhibition of human NPP1 using p-Nph-5'-TMP as substrate
[5] = molecular target: T3, Ectonucleotide pyrophosphatase/phosphodiesterase family member 1; experiment: Competitive inhibition of human NPP1 using ATP as substrate by Lineweaver-Burk plot analysis

inhibition [2] [%]	Ki [3] [µM]	Ki [4] [µM]	Ki [5] [µM]	Compound	other results
–	–	–	–	COc1ccc2nc(SCC(=O)Nc3ccc(OC)c(OC)c3)[nH]c2n1	Ki [1]: 68.1 µM; Ki (Autotaxin): 71.2 µM
50	–	–	–	COc1ccc(NS(=O)(=O)CSc2nc3ncccc3[nH]2)cc1OC	–
–	0.131	0.131	30.2	COc1ccc(NC(=O)CSc2nc3nccnc3[nH]2)cc1OC	–
23	–	–	–	COc1ccc(NC(=O)CSc2nc3c(=O)n(C)c(=O)n(C)c3[nH]2)cc1OC	–
–	0.0358	0.0358	22.5	COc1ccc(NC(=O)CSc2nc3c(=O)[nH]c(=O)[nH]c3[nH]2)cc1OC	–
23	–	–	–	O=C(CSc1nc2cccnc2[nH]1)Nc1cccc(Br)c1	–
15	–	–	–	CCOC(=O)c1cccc(NC(=O)CSc2nc3cccnc3[nH]2)c1	–
–	0.152	0.152	26.7	COc1ccc(NC(=O)CSc2nc3c(N)nc(SC)nc3[nH]2)cc1OC	–
50	–	–	–	CC(=O)c1cccc(NC(=O)CSc2nc3cccnc3[nH]2)c1	–
34	–	–	–	COc1ccc(NC(=O)CSc2nc3ccccc3[nH]2)cc1OC	–
12	–	–	–	COc1ccc(OC)c(NC(=O)CSc2nc3cccnc3[nH]2)c1	–
59	–	–	–	COc1ccc(NC(=O)CSc2nc3ccc(SC)nc3[nH]2)cc1OC	–
–	0.005	0.005	18	COc1ccc(NC(=O)CSc2nc3c(N)ncnc3[nH]2)cc1OC	–
–	0.281	0.281	15.7	COc1ccc(NC(=O)CSc2nc3cncnc3[nH]2)cc1OC	–
–	0.137	0.137	9.78	COc1ccc(NC(=O)CSc2nc3cc(Cl)cnc3[nH]2)cc1OC	–
–	0.02	0.02	14.3	COc1ccc(NC(=O)CSc2nc3c(=O)[nH]cnc3[nH]2)cc1OC	–
2	–	–	–	Cc1ccc(NC(=O)CSc2nc3cccnc3[nH]2)c(Cl)c1	–
11	–	–	–	Cc1ccc(NC(=O)CSc2nc3cccnc3[nH]2)cc1C	–
–	3.65	3.65	67.9	COc1ccc(NC(=O)CSc2nc3c(SC)nc(N)nc3[nH]2)cc1OC	–
58	–	–	–	COc1ccc(NC(=O)CSc2nc3ccc(N(C)C)nc3[nH]2)cc1OC	–
–	11	11	89.7	COc1ccc(NC(=O)CSc2nc3c(OC(C)C)nc(N)nc3[nH]2)cc1OC	–
43	–	–	–	CCn1c(=O)[nH]c(=O)c2nc(SCC(=O)Nc3ccc(OC)c(OC)c3)[nH]c21	–
30	–	–	–	O=C(CSc1nc2cccnc2[nH]1)Nc1ccc(F)cc1	–
13	–	–	–	COc1ccc(NC(=O)CCSc2nc3cccnc3[nH]2)cc1OC	–
61	–	–	–	COc1ccc(NC(=O)CSc2nc3ccc(OCC(F)(F)F)nc3[nH]2)cc1OC	–
45	–	–	–	COc1ccc(NC(=O)CSc2nc3ccc(N4CCOCC4)nc3[nH]2)cc1OC	–

inhibition [2] [%]	Ki [3] [µM]	Ki [4] [µM]	Ki [5] [µM]	Compound	other results
–	0.192	0.192	10.8	COc1ccc(NC(=O)CSc2nc3cc(Br)cnc3[nH]2)cc1OC	–
0	–	–	–	COc1ccc(CNC(=O)CSc2nc3cccnc3[nH]2)cc1OC	–
13	–	–	–	O=C(CSc1nc2cccnc2[nH]1)Nc1ccccc1F	–
30	–	–	–	O=C(CSc1nc2cccnc2[nH]1)Nc1ccccc1	–
21	–	–	–	COc1ccccc1NC(=O)CSc1nc2ccc[nH]c-2n1	–
8	–	–	–	COc1ccc(NC(=O)CSc2nc3cccnc3[nH]2)c(OC)c1	–
45	–	–	–	N#Cc1cccc(NC(=O)CSc2nc3cccnc3[nH]2)c1	–
35	–	–	–	COc1ccc(NC(=O)CSc2nc3ccc(N4CCN(C)CC4)nc3[nH]2)cc1OC	–
–	8.04	8.04	42.2	COc1ccc(NC(=O)CSc2nc3c(OC)nc(N)nc3[nH]2)cc1OC	–
27	–	–	–	COc1ccc(NC(=O)CSc2nc3ccc(N4CCCCC4)nc3[nH]2)cc1OC	–
6	–	–	–	COc1ccc(NC(=O)C(C)Sc2nc3cccnc3[nH]2)cc1OC (centres undefined)	–
–	0.217	0.217	22.3	COc1ccc(NC(=O)CSc2nc3ccc[nH]c-3n2)cc1OC	–
48	–	–	–	COc1ccc(NC(=O)CSc2nc3cccnc3[nH]2)cc1	–
19	–	–	–	O=C(CSc1nc2cccnc2[nH]1)Nc1ccccc1Cl	–
38	–	–	–	COc1cc(NC(=O)CSc2nc3cccnc3[nH]2)cc(OC)c1	–
23	–	–	–	CN(C)c1ccc(NC(=O)CSc2nc3cccnc3[nH]2)cc1	–
–	1.01	1.01	33.6	CCOc1nc(N)nc2[nH]c(SCC(=O)Nc3ccc(OC)c(OC)c3)nc12	–
19	–	–	–	Cc1cccc(C)c1NC(=O)CSc1nc2cccnc2[nH]1	–
30	–	–	–	COc1cccc(NC(=O)CSc2nc3cccnc3[nH]2)c1	–
17	–	–	–	O=C(CSc1nc2cccnc2[nH]1)Nc1ccc(Cl)cc1	–
–	0.0442	0.0442	29.2	COc1ccc(NC(=O)CSc2nc3cnccc3[nH]2)cc1OC	–
–	3.48	3.48	78	COc1ccc(NC(=O)CSc2nc3c(N)nc(N)nc3[nH]2)cc1OC	–
64	–	–	–	COc1ccc(NC(=O)CSc2ncc[nH]2)cc1OC	–
10	–	–	–	O=C(CSc1nc2cccnc2[nH]1)Nc1ccc(Cl)c(Cl)c1	–
–	0.127	0.127	7.59	COc1ccc(NC(=O)CSc2nc3c(C)ccnc3[nH]2)cc1OC	–
